Assay results reported in ChEMBL document CHEMBL1641456, “Design, synthesis, and pharmacological evaluation of azetedine and pyrrolidine derivatives as dual norepinephrine reuptake inhibitors and 5-HT(1A) partial agonists” (Bioorg Med Chem Lett, 2011).

Tests used:
[1] = target: Sodium-dependent serotonin transporter (Homo sapiens, UniProt P31645); assay: Displacement of [3H]citalopram from human SERT by scintillation proximity assay
In short: (§1)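 Human transporter binding by scintillation proximity assay: inhibition of [³H]nisoxetine (NET), [³H]WIN 35,428 (DAT) or [³H]citalopram (SERT) binding measured. Ki values are the mean of at least two experiments, each run in duplicate.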

[2] = target: T1, 5-hydroxytryptamine receptor 1A (Homo sapiens, UniProt P08908); assay: Displacement of [3H]8-OH-DPAT from human cloned 5HT1A receptor by liquid scintillation spectrophotometry
T1 sequence (P08908 whole entry): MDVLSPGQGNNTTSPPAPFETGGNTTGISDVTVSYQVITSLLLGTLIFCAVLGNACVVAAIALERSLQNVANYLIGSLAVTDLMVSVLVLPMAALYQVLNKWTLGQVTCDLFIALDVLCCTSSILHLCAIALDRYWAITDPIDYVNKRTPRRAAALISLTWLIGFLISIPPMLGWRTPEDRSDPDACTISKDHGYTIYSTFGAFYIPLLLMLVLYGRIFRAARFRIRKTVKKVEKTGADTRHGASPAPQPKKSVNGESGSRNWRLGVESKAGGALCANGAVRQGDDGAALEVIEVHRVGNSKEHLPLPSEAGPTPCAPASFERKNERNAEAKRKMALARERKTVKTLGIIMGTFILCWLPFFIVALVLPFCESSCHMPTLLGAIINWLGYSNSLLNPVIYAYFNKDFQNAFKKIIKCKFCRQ

[3] = target: Sodium-dependent dopamine transporter (Homo sapiens, UniProt Q01959); assay: Displacement of [3H]WIN-35,428 from human DAT by scintillation proximity assay; in short: as §1
Sodium-dependent dopamine transporter, sequence (Q01959 whole entry): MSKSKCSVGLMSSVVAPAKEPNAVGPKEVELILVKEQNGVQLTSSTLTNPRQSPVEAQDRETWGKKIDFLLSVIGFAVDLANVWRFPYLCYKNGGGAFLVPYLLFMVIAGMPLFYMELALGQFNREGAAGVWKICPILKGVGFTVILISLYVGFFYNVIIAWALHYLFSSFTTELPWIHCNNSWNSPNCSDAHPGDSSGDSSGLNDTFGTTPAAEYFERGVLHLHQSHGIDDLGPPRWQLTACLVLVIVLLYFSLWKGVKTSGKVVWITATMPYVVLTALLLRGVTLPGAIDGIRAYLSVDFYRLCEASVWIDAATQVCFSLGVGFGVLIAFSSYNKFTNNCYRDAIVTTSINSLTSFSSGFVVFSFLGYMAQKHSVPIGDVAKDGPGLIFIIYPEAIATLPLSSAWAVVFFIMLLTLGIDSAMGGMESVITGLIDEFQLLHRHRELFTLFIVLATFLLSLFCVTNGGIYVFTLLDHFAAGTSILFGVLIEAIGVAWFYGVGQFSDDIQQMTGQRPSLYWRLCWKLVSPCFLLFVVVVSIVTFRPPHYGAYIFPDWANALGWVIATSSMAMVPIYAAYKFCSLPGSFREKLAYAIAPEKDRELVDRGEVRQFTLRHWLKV

[4] = target: T2, Sodium-dependent noradrenaline transporter (Homo sapiens, UniProt P23975); assay: Displacement of [3H]nisoxetine from human NET by scintillation proximity assay; in short: as §1
T2 sequence (P23975 whole entry): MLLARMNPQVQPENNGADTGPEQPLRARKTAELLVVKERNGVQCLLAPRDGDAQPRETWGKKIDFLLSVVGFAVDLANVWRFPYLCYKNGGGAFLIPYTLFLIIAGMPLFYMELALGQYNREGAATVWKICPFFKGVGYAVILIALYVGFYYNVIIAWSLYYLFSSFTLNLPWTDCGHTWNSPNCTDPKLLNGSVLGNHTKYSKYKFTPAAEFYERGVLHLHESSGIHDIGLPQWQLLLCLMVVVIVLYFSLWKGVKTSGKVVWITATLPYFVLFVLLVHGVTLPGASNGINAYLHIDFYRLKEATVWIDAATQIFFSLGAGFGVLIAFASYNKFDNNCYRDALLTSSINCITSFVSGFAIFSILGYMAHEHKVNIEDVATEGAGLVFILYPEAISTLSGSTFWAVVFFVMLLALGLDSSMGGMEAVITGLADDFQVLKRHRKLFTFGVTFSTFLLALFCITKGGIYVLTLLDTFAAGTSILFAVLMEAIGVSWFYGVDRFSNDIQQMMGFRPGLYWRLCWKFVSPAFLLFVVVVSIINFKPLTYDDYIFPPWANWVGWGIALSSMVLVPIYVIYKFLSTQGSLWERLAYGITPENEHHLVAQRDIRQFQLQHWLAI

[5] = Drug level in rat brain at 10 mg/kg, sc after 1 hr; format: ADME, organism-based; set-up: dose 10 mg/kg, route subcutaneous; details: read-out: Drug uptake
In short: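 Rats dosed subcutaneously at 10 mg/kg; total brain drug concentration measured 1 h post-dose. Reported as mean with SEM, n = 4.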

[6] = target: T2, Sodium-dependent noradrenaline transporter; assay: […] at human cloned NET expressed in HEK293 cells by FLIPR assay; format: functional, cell-based
[7] = test system: Rattus norvegicus; assay: In vivo 5HT1A receptor occupancy in rat brain at 10 mg/kg, sc after 1 hr; format: functional; details: route subcutaneous
In short: (§2)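 Ex vivo receptor occupancy of NET and 5-HT1A in rat brain, collected 1 h after 10 mg/kg subcutaneous dosing.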

[8] = target: T1, 5-hydroxytryptamine receptor 1A; assay: Agonist activity at 5HT1A receptor by GTPgammaS binding assay; format: functional
[9] = Tmax in dog at 5 mg/kg, po; format: ADME, organism-based, Canis lupus familiaris; set-up: dose 5 mg/kg, route oral; details: in vivo
[10] = AUC ( 0 to 24 hrs) in dog at 5 mg/kg, po after 1 hr; format: ADME, organism-based, Canis lupus familiaris; set-up: time < 24 hr, dose 5 mg/kg, route oral; details: plasma
[11] = test system: Rattus norvegicus; assay: In vivo NET occupancy in rat brain at 10 mg/kg, sc after 1 hr; format: functional; details: route subcutaneous; in short: as §2
[12] = Cmax in dog at 5 mg/kg, po after 1 hr; format: ADME, organism-based, Canis lupus familiaris; set-up: dose 5 mg/kg, route oral; details: in vivo
[13] = test system: Rattus norvegicus; assay: In vivo 5HT1A receptor occupancy in sc dosed rat brain; format: functional
In short: (§3)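 Ex vivo NET and 5-HT1A occupancy in rat brain from a subcutaneous dose–response, read 1 h post-dose. ID50 derived from the dose–response. For 5-HT1A, the dose giving 10% receptor occupancy was also determined.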

[14] = Half life in dog at 5 mg/kg, po; format: ADME, organism-based, Canis lupus familiaris; set-up: dose 5 mg/kg, route oral; details: in vivo
[15] = test system: Rattus norvegicus; assay: In vivo NET occupancy in sc dosed rat brain; format: functional; details: read-out: ID50 (the source's name); in short: as §3

Sodium-dependent serotonin transporter, sequence (P31645 whole entry): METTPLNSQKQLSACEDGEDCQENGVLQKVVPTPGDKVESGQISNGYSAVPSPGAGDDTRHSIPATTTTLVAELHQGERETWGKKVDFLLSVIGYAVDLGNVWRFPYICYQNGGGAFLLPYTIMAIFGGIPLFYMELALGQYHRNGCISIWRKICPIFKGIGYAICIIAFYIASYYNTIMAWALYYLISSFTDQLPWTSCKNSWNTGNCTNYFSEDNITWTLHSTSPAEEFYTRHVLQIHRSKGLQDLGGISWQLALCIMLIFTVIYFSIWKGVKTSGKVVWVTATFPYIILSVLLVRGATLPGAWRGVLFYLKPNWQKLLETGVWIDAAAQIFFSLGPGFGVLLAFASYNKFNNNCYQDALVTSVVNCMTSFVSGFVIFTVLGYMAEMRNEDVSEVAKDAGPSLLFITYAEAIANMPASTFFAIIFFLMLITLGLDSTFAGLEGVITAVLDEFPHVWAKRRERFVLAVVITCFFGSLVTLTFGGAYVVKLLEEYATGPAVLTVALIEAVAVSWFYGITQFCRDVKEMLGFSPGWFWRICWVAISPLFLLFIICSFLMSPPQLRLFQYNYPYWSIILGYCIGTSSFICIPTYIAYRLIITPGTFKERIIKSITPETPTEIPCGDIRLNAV

SMILES	Ki [1] [µM]	Ki [2] [µM]	Ki [3] [µM]	Ki [4] [µM]	also measured
Fc1cccc(F)c1Oc1cccc(F)c1OC1CNC1	> 4.62	< 0.003	> 6.41	0.482	
Fc1cccc(Oc2c(Cl)cccc2Cl)c1OC1CNC1	> 4.62	0.006	> 5.94	0.164	
Cc1cccc(Cl)c1Oc1cccc(F)c1OC1CNC1	> 4.61	0.016	> 6.41	0.433	
Fc1cccc(Oc2cccc(Cl)c2Cl)c1OC1CNC1	0.094	0.016	0.312	0.374	
Fc1ccccc1Oc1ccccc1OC1CCNCC1	> 4.71	0.693	4.51	1	
Cc1cccc(F)c1Oc1cccc(F)c1OC1CCNCC1	3.25	0.004	> 6.46	0.323	
Fc1ccccc1Oc1cccc(F)c1OC1CCNC1 (centres undefined)	> 4.71	0.008	3.88	1.02	
Fc1cccc(Oc2ccccc2Cl)c1OC1CCNC1 (centres undefined)	2.23	0.019	2.03	0.192	
Fc1cccc(Cl)c1Oc1cccc(F)c1OC1CCNC1 (centres undefined)	> 4.9		> 6.46	0.226	concentration at 1 h [5]: 5620 ng/mL; EC50 [6]: 0.097 µM; Activity [7]: 73%; Activity [11]: 54%
Fc1cccc(Cl)c1Oc1cccc(F)c1O[C@H]1CCNC1	> 4.53		> 5.87	1.01	
Fc1cccc(Cl)c1Oc1ncccc1OC1CCNC1 (centres undefined)	> 6.13	0.203	> 4.62	1.14	
Fc1ccccc1Oc1cccc(F)c1C1CCNCC1					concentration at 1 h [5]: 2230 ng/mL; Activity [7]: 62%; Activity [11]: 80%

Further lines, with some results ahead:

Ki [1] [µM]	Ki [2] [µM]	Ki [3] [µM]	Ki [4] [µM]	SMILES	also measured
2.67	0.057	2.09	1.64	c1ccc(Oc2ccccc2OC2CNC2)cc1	
> 4.71	0.022	2.04	0.528	Fc1ccccc1Oc1ccccc1OC1CNC1	
> 4.71	0.012	> 4.86	0.507	Fc1ccccc1Oc1cccc(F)c1OC1CNC1	
1.71	0.014	4.7	0.198	Fc1cccc(Oc2ccccc2Cl)c1OC1CNC1	
> 4.9	0.001	> 6.46	0.138	Fc1cccc(Cl)c1Oc1cccc(F)c1OC1CNC1	concentration at 1 h [5]: 5900 ng/mL; EC50 [6]: 0.028 µM; Activity [7]: 81%; EC50 [8]: 0.197 µM; Tmax [9]: 1 h; AUC(0-t) at 24 h [10]: 3480 ng·h/mL; Activity [11]: 87%; Cmax [12]: 919 ng/mL; ID10 [13]: < 1 mg/kg; half-life [14]: 2.35 h; ED50 [15]: 1.2 mg/kg
1.16	0.003	> 6.46	0.116	Cc1cccc(F)c1Oc1cccc(F)c1OC1CNC1	concentration at 1 h [5]: 5690 ng/mL; EC50 [6]: 0.239 µM; Activity [7]: 76%; EC50 [8]: 0.225 µM; Tmax [9]: 1 h; AUC(0-t) at 24 h [10]: 2800 ng·h/mL; Activity [11]: 84%; Cmax [12]: 525 ng/mL; half-life [14]: 3.01 h
> 4.65	0.03	2.19	0.489	Fc1ccccc1Oc1cccc(F)c1OC1CCNCC1	
2.04	0.008	> 6.37	0.218	Fc1cccc(Cl)c1Oc1cccc(F)c1OC1CCNCC1	
> 4.71	0.09	> 5.59	1.95	Fc1ccccc1Oc1cccc(F)c1OC1CCCNC1 (centres undefined)	
> 4.71	0.193	> 6.22	1.35	Fc1ccccc1Oc1ccccc1OC1CCNC1 (centres undefined)	
> 4.69	0.004	> 6.46	0.328	Cc1cccc(F)c1Oc1cccc(F)c1OC1CCNC1 (centres undefined)	
> 4.53		> 5.87	0.11	Fc1cccc(Cl)c1Oc1cccc(F)c1O[C@@H]1CCNC1	Tmax [9]: 1 h; AUC(0-t) at 24 h [10]: 560 ng·h/mL; Cmax [12]: 146 ng/mL; half-life [14]: 1.85 h
> 6.28	0.064	> 4.26	0.073	Fc1cccc(Cl)c1Oc1ncccc1OC1CNC1	
